{"source": "ChEMBL document CHEMBL1122791", "about": "“Inhibition of arabinose 5-phosphate isomerase. An approach to the inhibition of bacterial lipopolysaccharide biosynthesis” (J Med Chem, 1984)", "molecules": {"B1": {"name": "Arabinose 5-phosphate isomerase KdsD (Salmonella typhimurium (strain LT2 / SGSC1412 / ATCC 700720)), Q8ZLS1 (protein)", "chain": "MSHLALQPGFDFQQAGKEVLEIEREGLAELDQYINQHFTLACEKMFNCTGKVVVMGMGKSGHIGRKMAATFASTGTSSFFVHPGEAAHGDLGMVTPQDVVIAISNSGESSEIAALIPVLKRLHVPLICITGRPESSMARAADVHLCVKVPKEACPLGLAPTSSTTATLVMGDALAVALLKARGFTAEDFALSHPGGALGRKLLLRVSDIMHTGDEIPHVNKHATLRDALLEITRKNLGMTVICDESMKIDGIFTDGDLRRVFDMGGDMRQLGIAEVMTPGGIRVRPGILAVDALNLMQSRHITSVLVADGDQLLGVLHMHDLLRAGVV"}}, "key": {"[1]": {"system": "arabinose 5-phosphate isomerase (Escherichia coli)", "assay": "Inhibitory activity against Arabinose-5-phosphate isomerase at a concentration of 6 mM; Not active."}, "[2]": {"biological_target": "arabinose 5-phosphate isomerase (Escherichia coli) (UniProt P45395)", "sequence (P45395 whole entry, looked up)": "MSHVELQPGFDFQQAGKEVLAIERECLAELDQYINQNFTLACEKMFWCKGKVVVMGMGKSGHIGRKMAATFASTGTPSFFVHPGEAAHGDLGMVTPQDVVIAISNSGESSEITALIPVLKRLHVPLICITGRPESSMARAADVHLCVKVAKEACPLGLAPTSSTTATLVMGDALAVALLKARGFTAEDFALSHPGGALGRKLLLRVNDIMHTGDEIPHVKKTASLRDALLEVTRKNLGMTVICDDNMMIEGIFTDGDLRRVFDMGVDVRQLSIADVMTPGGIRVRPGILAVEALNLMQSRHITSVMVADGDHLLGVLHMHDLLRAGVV", "assay": "Inhibitory activity against Arabinose-5-phosphate isomerase at a concentration of 2.4 mM; Not active."}, "[3]": {"system": "arabinose 5-phosphate isomerase (Escherichia coli)", "assay": "Inhibitory activity against Arabinose-5-phosphate isomerase at a concentration of 1.5 mM; Not active."}, "[4]": {"biological_target": "arabinose 5-phosphate isomerase (Escherichia coli) (UniProt P45395)", "assay": "Inhibitory activity against Arabinose-5-phosphate isomerase at a concentration of 3 mM; Not active."}, "[5]": {"system": "arabinose 5-phosphate isomerase (Escherichia coli)", "assay": "Inhibitory activity against Arabinose-5-phosphate isomerase at a concentration of 5 mM; NA = not active at 5"}, "[6]": {"system": "arabinose 5-phosphate isomerase (Escherichia coli)", "assay": "Inhibitory activity against Arabinose-5-phosphate isomerase at a concentration of 5 mM; Not active."}, "[7]": {"system": "arabinose 5-phosphate isomerase (Escherichia coli)", "assay": "Inhibitory activity against Arabinose-5-phosphate isomerase at a concentration of 2 mM; Not active."}, "[8]": {"biological_target": "T1, Arabinose 5-phosphate isomerase KdsD (Salmonella typhimurium (strain LT2 / SGSC1412 / ATCC 700720), UniProt Q8ZLS1)", "T1 sequence (Q8ZLS1 whole entry)": "B1 chain", "assay": "Inhibitory activity against Arabinose-5-phosphate isomerase; Interfered.", "summary_of_the_method": "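Isomerase from E. coli B cells, purified 50-fold. Inhibitor and enzyme were preincubated 2 min at 37 °C in 0.1 M histidine buffer, pH 7.5. The reaction was started with 10 mM (stock) D-arabinose 5-phosphate or D-ribulose 5-phosphate. It was stopped at 0, 3, 6, 9 and 12 min with cysteine HCl, then H2SO4. Ketose was read at 540 nm by carbazole colour (30 min, 37 °C).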"}, "[9]": {"system": "arabinose 5-phosphate isomerase (Escherichia coli)", "assay": "Inhibitory activity against Arabinose-5-phosphate isomerase at a concentration of 6 mM"}, "[10]": {"system": "arabinose 5-phosphate isomerase (Escherichia coli)", "assay": "Inhibitory activity against Arabinose-5-phosphate isomerase; Not active."}, "[11]": {"biological_target": "arabinose 5-phosphate isomerase (Escherichia coli) (UniProt P45395)", "assay": "Inhibitory activity against Arabinose-5-phosphate isomerase at a concentration of 12 mM; Not active."}, "[12]": {"system": "arabinose 5-phosphate isomerase (Escherichia coli)", "assay": "Inhibitory activity against Arabinose-5-phosphate isomerase; Unstable."}, "[13]": {"compound": "O=P(O)(O)OC[C@H]1O[C@@H](O)[C@@H](O)[C@@H]1O", "assay": "Inhibitory activity against Arabinose-5-phosphate isomerase", "details": "Escherichia coli B"}}, "note": "The source made the active and inactive calls. No cut-off for these calls is given here.", "data": [{"molecule": "O=P(O)(O)OCC(O)C(O)C(O)C(O)CO", "note": "(stereo not given)", "values": [{"measurement": "inhibition", "setting": "[1]", "result": "inactive"}, {"measurement": "inhibition", "setting": "[2]", "result": "inactive"}]}, {"molecule": "O=C1O[C@H](CO)[C@@H](O)[C@H]1O", "values": [{"measurement": "inhibition", "setting": "[1]", "result": "inactive"}]}, {"molecule": "O=P(O)(O)OCC(O)C(O)CCO", "note": "(stereo not given)", "values": [{"measurement": "inhibition", "setting": "[3]", "result": "inactive"}]}, {"molecule": "COC1C(COP(=O)(O)O)OC(O)C1O", "note": "(stereo not given)", "values": [{"measurement": "inhibition", "setting": "[4]", "result": "inactive"}]}, {"molecule": "O=P(O)(O)OCC1OC(O)C(O)C1OCc1ccccc1", "note": "(stereo not given)", "values": [{"measurement": "inhibition", "setting": "[1]", "result": "inactive"}]}, {"molecule": "C[C@H]1OC(O)[C@H](O)[C@H]1O", "note": "(stereo not given in full)", "values": [{"measurement": "inhibition", "setting": "[5]", "result": "inactive"}]}, {"molecule": "O=P(O)(O)OCC1OC(O)C(F)C1O", "note": "(stereo not given)", "values": [{"measurement": "inhibition", "setting": "[6]", "result": "inactive"}]}, {"molecule": "O=P(O)(O)OCC1OC(O)CC1O", "note": "(stereo not given)", "values": [{"measurement": "inhibition", "setting": "[7]", "result": "inactive"}]}, {"molecule": "O=[N+]([O-])OC[C@H]1O[C@H](O)[C@@H](O)[C@@H]1O", "values": [{"measurement": "I 50", "setting": "[8]", "result": "Interfered"}]}, {"molecule": "O=C1O[C@H](CCl)[C@@H](O)[C@H]1O", "values": [{"measurement": "inhibition", "setting": "[9]", "result": 12, "unit": "%"}]}, {"molecule": "O=C(O)C(=O)OC[C@H]1OC(=O)[C@H](O)[C@@H]1O", "values": [{"measurement": "inhibition", "setting": "[10]", "result": "inactive"}]}, {"molecule": "NS(=O)(=O)OC[C@H]1OC(=O)[C@H](O)[C@@H]1O", "values": [{"measurement": "inhibition", "setting": "[11]", "result": "inactive"}]}, {"molecule": "CC(=O)CC(=O)OC[C@H]1O[C@H](O)[C@@H](O)[C@@H]1O", "values": [{"measurement": "I 50", "setting": "[12]", "result": "Unstable"}]}, {"molecule": "B1", "values": [{"measurement": "Km", "setting": "[13]", "result": 200, "unit": "µM"}]}]}
